We go through 1 compound from ChEMBL document CHEMBL4814076, “Discovery of a Potent and Selective Covalent Inhibitor of Bruton's Tyrosine Kinase with Oral Anti-Inflammatory Activity” (ACS Med Chem Lett, 2021).

Calls of active or inactive are those of the source. The rule behind the calls is not given here.

A short description of data set [1]: Cmax in Sprague-Dawley rat at 5 mg/kg, po measured upto 24 hrs by LC-MS/MS analysis. The class given is ADME, organism-based. Also on record: route oral, dose 5 mg/kg, time <=24. Conditions: in vivo. The method, boiled down: (§1)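 Rats (nonfasted; IV 1 mg/kg, PO 5 mg/kg) and dogs (fasted; IV 0.5 mg/kg, PO 2.5 mg/kg) dosed from 20% hydroxypropyl-β-cyclodextrin solution.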

The target in data set [2] is Proto-oncogene tyrosine-protein kinase Src (Homo sapiens, UniProt P12931). Description: Inhibition of recombinant human SRC (1 to 530 residues) using GGEEEEYFELVKKKK as substrate incubated for 40 mins in presence of [gamma33P]ATP by scintillation counting method.
A further data set concerns Rattus norvegicus. As to the kind of experiment: Antiinflammatory activity in po dosed Wistar rat model of type-2 collagen/incomplete freund's adjuvant-induced arthritis assessed as reduction in paw inflammation administered once daily on day 9 post type-2 collagen/incomplete freund's adjuvant stimulation and treated until day 16. The class given is functional, organism-based. To be noted: dose 1-30 mg/kg, time 8.0 day. The method, boiled down: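 Arthritis induced in female Wistar rats by collagen injection on day 0 and day 7. Compound given orally once daily from day 9 through day 16. Hind paw inflammation scored. Anti-TNFα comparator dosed at 10 mg/kg every other day.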

The nature of data set [3]: Oral bioavailability in Sprague-Dawley rat at 5 mg/kg measured upto 24 hrs by LC-MS/MS analysis. The class given is ADME, organism-based. Conditions: in vivo.
Data set [4] addresses Receptor tyrosine-protein kinase erbB-4 (Homo sapiens, UniProt Q15303). Description: Inhibition of recombinant human ERBB4 (706 to 991 residues) using poly(Glu, Tyr) 4:1 as substrate incubated for 40 mins in presence of [gamma33P]ATP by scintillation counting method.
Data set [5] is described as follows: In vivo protein occupancy at BTK in Wistar rat at 3 mg/kg, po measured after 48 hrs by ELISA relative to control. The class given is functional. The gist of the method: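 Single oral dose of 3 mg/kg in rats. BTK occupancy compared with plasma concentration over time out to 48 h.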
The nature of data set [6]: Half life in Sprague-Dawley rat at 1 mg/kg, iv measured upto 24 hrs by LC-MS/MS analysis. The class given is ADME, organism-based. Conditions: in vivo. The method, boiled down:
as §1

Data set [7] addresses T1, Tyrosine-protein kinase BTK (Homo sapiens, UniProt Q06187). As to the kind of experiment: Inhibition of BTK in human whole blood assessed as inhibition of IgM-induced B-cell activation. The class given is tissue-based.
Data set [8] is described as follows: Inhibition of BTK in Wistar rat whole blood assessed as reduction in anti-IgD-induced B220/CD86+ expression incubated for 1 hr followed anti-IgD stimulation and measured after overnight by flow cytometry analysis. The class given is tissue-based. To be noted: Rattus norvegicus, Blood, 1 h. The gist of the method: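 B-cell activation induced by anti-IgD in rat whole blood, read as B220+CD86+ cells.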

The target of data set [9] is Tyrosine-protein kinase BTK (Mus musculus, UniProt P35991). As to the kind of experiment: Inhibition of BTK in C57Bl/6 mouse splenocyte assessed as reduction in anti-IgM-induced CD69 expression incubated for 1 hr followed anti-IgM stimulation and measured after overnight by flow cytometry analysis. The class given is tissue-based. The method, boiled down: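 Mouse splenocytes stimulated with anti-IgM. CD69 expression measured as the read-out.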

Data set [10] concerns the target T1, Tyrosine-protein kinase BTK. As to the kind of experiment: Inhibition of recombinant human BTK using KVEKIGEGTYGVVYK as substrate incubated for 40 mins in presence of [gamma33P]ATP by scintillation counting method.
A short description of data set [11]: Clearance in Sprague-Dawley rat at 5 mg/kg, po or 1 mg/kg, iv measured upto 24 hrs by LC-MS/MS analysis. To be noted: in vivo. The class given is ADME, organism-based. The method, boiled down: as §1
Data set [12] concerns the target Tyrosine-protein kinase Fgr (Homo sapiens, UniProt P09769). As to the kind of experiment: Inhibition of recombinant human FGR (2 to end residues) using poly(Glu, Tyr) 4:1 as substrate incubated for 40 mins in presence of [gamma33P]ATP by scintillation counting method.
A short description of data set [13]: Volume of distribution at steady state in Beagle dog at 2.5 mg/kg, po or 0.5 mg/kg, iv measured upto 24 hrs by LC-MS/MS analysis. The class given is ADME, organism-based, Canis lupus familiaris. To be noted: in vivo, read-out: Vdss. The gist of the method: as §1
In data set [14] the target is T1, Tyrosine-protein kinase BTK. Description: Irreversible covalent inhibition of recombinant unphosphorylated human GST-tagged BTK kinase domain (389 to 659 residues) expressed in insect cells assessed as protein-compound adduct formation under native conditions by HPLC analysis. The method, boiled down: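 BTK protein incubated with compound. Adduct mass measured under denaturing and nondenaturing conditions.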

The target in data set [15] is Tyrosine-protein kinase Lck (Homo sapiens, UniProt P06239). As to the kind of experiment: Inhibition of LCK in human CD4+ T-cells assessed as reduction in anti-CD3/anti-CD28 induced IL-2 secretion at 10 uM incubated for 60 mins followed by anti-CD3/anti-CD28 stimulation and measured after 18 hrs by ELISA. The class given is tissue-based. Conditions: CD4+ve Th, time 19.0 hrs. The method, boiled down:
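Anti-CD3/anti-CD28 stimulation of T cells. IL-2 secretion measured with compound tested up to 10 μM. An ITK inhibitor served as positive control.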

A short description of data set [16]: Volume of distribution at steady state in Sprague-Dawley rat at 5 mg/kg, po or 1 mg/kg, iv measured upto 24 hrs by LC-MS/MS analysis. The class given is ADME, organism-based. Conditions: in vivo, read-out: Vdss. The method, boiled down: as §1
Data set [17] can be described thus: Tmax in Beagle dog at 2.5 mg/kg, po measured upto 24 hrs by LC-MS/MS analysis. The class given is ADME, organism-based, Canis lupus familiaris. Conditions: in vivo. The gist of the method:
as §1

T1 sequence (Q06187 whole entry): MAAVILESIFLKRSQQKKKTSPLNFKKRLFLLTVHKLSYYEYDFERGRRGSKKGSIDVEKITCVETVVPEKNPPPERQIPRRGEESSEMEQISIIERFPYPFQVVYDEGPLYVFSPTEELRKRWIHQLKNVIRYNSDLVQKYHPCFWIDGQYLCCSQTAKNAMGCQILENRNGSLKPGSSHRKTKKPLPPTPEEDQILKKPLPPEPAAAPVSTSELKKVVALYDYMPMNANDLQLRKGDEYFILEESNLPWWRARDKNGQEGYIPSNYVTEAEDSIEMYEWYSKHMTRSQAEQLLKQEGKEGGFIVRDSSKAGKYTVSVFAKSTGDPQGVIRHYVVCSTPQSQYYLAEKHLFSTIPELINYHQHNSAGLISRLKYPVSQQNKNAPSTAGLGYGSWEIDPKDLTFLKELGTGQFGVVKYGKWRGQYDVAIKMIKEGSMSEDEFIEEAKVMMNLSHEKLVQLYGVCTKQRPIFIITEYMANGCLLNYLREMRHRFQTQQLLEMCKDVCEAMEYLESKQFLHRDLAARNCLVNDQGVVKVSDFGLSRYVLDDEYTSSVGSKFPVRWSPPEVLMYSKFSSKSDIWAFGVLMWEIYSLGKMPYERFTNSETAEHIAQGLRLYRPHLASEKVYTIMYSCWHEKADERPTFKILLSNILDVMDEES
Sequence of Tyrosine-protein kinase Fgr (P09769 whole entry): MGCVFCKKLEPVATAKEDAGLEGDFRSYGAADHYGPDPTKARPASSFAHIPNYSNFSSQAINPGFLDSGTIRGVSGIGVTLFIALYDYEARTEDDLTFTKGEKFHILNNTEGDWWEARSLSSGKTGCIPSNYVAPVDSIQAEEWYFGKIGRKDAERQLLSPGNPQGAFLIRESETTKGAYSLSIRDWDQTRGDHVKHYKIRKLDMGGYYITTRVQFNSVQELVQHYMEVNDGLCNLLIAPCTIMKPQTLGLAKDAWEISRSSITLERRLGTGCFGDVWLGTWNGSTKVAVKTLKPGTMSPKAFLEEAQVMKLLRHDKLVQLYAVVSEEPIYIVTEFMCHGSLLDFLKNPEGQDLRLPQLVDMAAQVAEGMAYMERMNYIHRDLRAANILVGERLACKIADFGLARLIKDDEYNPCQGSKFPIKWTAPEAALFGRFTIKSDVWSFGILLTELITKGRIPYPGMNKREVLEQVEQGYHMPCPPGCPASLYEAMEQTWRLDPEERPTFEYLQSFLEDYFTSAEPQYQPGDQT
Sequence of Receptor tyrosine-protein kinase erbB-4 (Q15303 whole entry, the tested form may be a part): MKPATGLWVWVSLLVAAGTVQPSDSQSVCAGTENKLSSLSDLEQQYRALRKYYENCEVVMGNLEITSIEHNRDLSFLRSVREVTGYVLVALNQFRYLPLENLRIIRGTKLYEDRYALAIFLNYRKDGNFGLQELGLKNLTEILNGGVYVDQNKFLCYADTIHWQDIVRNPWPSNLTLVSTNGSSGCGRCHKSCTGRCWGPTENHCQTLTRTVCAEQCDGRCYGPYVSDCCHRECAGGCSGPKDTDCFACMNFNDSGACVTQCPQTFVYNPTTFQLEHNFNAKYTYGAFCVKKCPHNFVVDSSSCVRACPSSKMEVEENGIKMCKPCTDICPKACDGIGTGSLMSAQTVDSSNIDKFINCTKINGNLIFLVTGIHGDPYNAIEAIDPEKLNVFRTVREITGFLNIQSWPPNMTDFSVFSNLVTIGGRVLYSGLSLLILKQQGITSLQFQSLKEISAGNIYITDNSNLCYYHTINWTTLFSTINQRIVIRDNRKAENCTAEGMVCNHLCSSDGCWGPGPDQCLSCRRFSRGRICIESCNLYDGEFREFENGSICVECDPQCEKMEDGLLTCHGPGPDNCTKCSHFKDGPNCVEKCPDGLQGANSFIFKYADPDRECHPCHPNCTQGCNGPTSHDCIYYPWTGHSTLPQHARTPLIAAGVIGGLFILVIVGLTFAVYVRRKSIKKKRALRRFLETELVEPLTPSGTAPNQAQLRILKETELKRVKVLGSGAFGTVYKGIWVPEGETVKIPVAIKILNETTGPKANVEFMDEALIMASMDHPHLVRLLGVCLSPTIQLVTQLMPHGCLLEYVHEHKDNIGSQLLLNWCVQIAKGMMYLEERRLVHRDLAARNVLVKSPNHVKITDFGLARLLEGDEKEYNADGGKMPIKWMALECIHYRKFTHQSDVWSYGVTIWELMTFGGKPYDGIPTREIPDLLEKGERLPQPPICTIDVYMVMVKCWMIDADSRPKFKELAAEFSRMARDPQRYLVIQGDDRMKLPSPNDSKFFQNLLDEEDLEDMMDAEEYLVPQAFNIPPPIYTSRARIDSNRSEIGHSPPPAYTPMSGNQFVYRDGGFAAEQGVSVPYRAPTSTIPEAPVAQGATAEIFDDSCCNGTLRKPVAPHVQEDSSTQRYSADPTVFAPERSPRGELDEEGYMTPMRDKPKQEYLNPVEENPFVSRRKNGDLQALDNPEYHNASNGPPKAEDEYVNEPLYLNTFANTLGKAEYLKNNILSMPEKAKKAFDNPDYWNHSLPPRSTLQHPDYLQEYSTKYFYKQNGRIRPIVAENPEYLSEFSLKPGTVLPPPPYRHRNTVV
Sequence of Proto-oncogene tyrosine-protein kinase Src (P12931 2-536 limits assumed): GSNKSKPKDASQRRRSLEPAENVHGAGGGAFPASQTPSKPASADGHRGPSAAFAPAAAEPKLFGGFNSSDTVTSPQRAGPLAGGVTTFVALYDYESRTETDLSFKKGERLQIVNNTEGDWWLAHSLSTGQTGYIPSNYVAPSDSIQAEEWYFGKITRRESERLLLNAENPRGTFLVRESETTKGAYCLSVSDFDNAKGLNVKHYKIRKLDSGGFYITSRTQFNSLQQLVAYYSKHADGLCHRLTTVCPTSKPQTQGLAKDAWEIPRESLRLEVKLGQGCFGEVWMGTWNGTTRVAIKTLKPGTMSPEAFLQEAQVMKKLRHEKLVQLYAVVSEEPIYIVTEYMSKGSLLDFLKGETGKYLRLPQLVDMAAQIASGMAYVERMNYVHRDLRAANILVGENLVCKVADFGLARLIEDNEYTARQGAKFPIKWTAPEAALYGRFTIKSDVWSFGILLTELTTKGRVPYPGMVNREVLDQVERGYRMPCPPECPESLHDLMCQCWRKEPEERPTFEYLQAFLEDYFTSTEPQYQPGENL
Sequence of Tyrosine-protein kinase BTK (Mus musculus, UniProt P35991) (P35991 whole entry): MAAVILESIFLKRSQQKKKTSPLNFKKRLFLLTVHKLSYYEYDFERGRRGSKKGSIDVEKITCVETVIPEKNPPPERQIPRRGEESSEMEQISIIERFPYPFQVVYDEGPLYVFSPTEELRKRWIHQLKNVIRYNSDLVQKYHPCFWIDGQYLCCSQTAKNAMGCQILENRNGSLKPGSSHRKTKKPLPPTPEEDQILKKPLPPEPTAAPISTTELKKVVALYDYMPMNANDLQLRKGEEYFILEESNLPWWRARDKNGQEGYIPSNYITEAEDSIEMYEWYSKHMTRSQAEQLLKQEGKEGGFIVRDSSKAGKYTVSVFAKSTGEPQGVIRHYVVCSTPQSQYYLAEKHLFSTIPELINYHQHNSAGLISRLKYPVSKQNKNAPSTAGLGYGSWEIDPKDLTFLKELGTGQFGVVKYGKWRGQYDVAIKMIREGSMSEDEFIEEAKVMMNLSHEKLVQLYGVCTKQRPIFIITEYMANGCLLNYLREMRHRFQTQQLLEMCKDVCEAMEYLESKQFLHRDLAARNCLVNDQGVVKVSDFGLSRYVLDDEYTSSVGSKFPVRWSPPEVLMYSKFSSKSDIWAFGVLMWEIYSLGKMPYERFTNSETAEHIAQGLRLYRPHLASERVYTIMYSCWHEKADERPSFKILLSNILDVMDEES
Sequence of Tyrosine-protein kinase Lck (P06239 2-509 limits assumed): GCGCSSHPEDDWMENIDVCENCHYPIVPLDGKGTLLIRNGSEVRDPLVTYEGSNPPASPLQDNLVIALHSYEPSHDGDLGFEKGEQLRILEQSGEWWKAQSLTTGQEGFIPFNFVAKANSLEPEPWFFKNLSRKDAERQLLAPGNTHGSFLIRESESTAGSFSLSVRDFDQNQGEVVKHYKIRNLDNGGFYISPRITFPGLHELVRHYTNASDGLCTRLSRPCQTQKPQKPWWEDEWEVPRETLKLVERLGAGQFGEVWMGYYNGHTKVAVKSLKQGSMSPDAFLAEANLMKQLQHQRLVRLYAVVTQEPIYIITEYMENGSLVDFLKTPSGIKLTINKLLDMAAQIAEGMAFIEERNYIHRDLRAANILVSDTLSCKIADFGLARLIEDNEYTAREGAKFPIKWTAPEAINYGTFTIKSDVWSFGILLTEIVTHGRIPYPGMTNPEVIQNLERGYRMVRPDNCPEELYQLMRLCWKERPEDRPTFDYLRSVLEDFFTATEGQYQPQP

The compound `C=CC(=O)N1CC[C@@H](NC(=O)c2sc3nccc4c3c2NC(=O)N4c2ccc(Oc3ccccc3)cc2C)C1` returned a Cmax in [1] of 600 nM. For the same compound, the IC50 in data set [2] worked out at 3490 nM; in data set [4], 377 nM; in [7], 84 nM; in data set [8], 130 nM; in data set [9], 11 nM; in data set [10] it was 142 nM. Moreover, in [12], the IC50 is 4760 nM. Moreover, the Activity result with Rattus norvegicus was “Dose-Dependent Effect”; in data set [5], 50%. The compound further yielded a bioavailability in [3] of 29.7%. In data set [6], this compound showed a half-life of 18 min. In data set [11], this compound registered a clearance of 39.6 mL/min/kg. For the same compound, the values for the Vd in data set [13] and in data set [16] were 1.1 L/kg and 1 L/kg, respectively. Further, the inhibition result in data set [14] was “Active”. The inhibition result in data set [15] is “inactive”. Also, the Tmax in data set [17] was 48 min.
